Assay [1] concerns the target T1, Escherichia coli GUS (EcGUS) (Escherichia coli, UniProt P05804). The assay can be described thus: Inhibition kinetics. In kind it is biochemical. The conditions noted are these: pNPG as substrate; for type of inhibition of EcGUS: Lineweaver-Burk plot. Summed up: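 Recombinant EcGUS was expressed in E. coli BL21(DE3) carrying pET28a-EcGUS. The enzyme hydrolysed pNPG, and activity was read as para-nitrophenyl released. Test compound stocks were 10 mM in DMSO. pNPG and inhibitor concentrations were varied. Inhibition type came from where the regression lines intercept on Lineweaver-Burk plots, and Ki was then calculated. Runs were in triplicate, repeated twice, reported as mean ± SD.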

For assay [2], the target named is T1, Escherichia coli GUS (EcGUS). The assay can be described thus: EcGUS inhibition assay. In kind it is biochemical. The following applies: for percentage inhibition rate of EcGUS: compounds at 100 μM, pNPG as substrate; for inhibition at 100 µM: read-out: percentage inhibition rate of EcGUS.
Setting [3] is: read-out: IC50 against EcGUS, pNPG 250 µM, PBS pH 7.4, 37 °C, 30 min.

The values below come from paper PMC7717682 (Journal of Enzyme Inhibition and Medicinal Chemistry, 2020).

Read-outs that look alike come from different tables or passages of the source.

T1 sequence (P05804 whole entry): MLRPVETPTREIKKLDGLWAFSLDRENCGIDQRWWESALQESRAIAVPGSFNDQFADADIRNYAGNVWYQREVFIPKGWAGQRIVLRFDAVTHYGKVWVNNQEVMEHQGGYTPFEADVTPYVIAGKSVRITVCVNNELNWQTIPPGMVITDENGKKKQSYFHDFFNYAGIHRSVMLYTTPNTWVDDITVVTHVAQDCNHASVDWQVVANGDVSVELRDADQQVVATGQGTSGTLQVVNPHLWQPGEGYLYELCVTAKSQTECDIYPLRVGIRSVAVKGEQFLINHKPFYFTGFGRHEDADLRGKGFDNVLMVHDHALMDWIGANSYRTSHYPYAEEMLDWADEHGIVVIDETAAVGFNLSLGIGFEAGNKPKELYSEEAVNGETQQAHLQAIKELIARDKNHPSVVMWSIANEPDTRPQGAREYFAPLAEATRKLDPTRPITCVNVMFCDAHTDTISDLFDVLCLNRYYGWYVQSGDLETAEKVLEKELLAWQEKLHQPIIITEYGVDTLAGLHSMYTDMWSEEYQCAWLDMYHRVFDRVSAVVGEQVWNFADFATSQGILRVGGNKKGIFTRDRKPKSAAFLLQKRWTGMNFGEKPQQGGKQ

In the case of `CCOC(=O)/C=C/c1ccc(O)c(O)c1` [CAEE, caffeic acid ethyl ester], in assay [1], the “type of inhibition of EcGUS” value is reported as “competitive”. Besides, the Ki in assay [1] (read-out: Ki (inhibition constant) against EcGUS) worked out at 2.7 µM. Also, in assay [2], the “percentage inhibition rate of EcGUS” value worked out at 97.1 ± 0.2%. Also, in assay [2] (setting [3]), the IC50 came out at 7 µM.
As for `O=C(O)[C@@H](O)[C@H]1OC(=O)[C@H](O)[C@H]1O` [DSL, D-glucaric acid-1,4-lactone, reference compound], the “percentage inhibition rate of EcGUS” value in assay [2] is on record as 48.7 ± 1.2%. In addition, in assay [2] (setting [3]), the IC50 amounted to 67.1 µM.
Turning to `C[C@@H]1O[C@@H](O[C@@H]2[C@@H](O)[C@H](OCCc3ccc(O)c(O)c3)O[C@H](CO)[C@H]2OC(=O)/C=C/c2ccc(O)c(O)c2)[C@H](O)[C@H](O)[C@H]1O` [acteoside], the “type of inhibition of EcGUS” value in assay [1] is “mixed-type”. For the same compound, in assay [2], the IC50 turned out to be 3.2 µM and the inhibition at 100 µM came to 88 ± 2.2%.
For `COc1ccc(CCO[C@@H]2O[C@H](CO[C@@H]3OC[C@H](O)[C@H](O)[C@H]3O)[C@@H](OC(=O)/C=C/c3ccc(O)c(OC)c3)[C@H](O[C@@H]3O[C@@H](C)[C@H](O)[C@@H](O)[C@H]3O)[C@H]2O)cc1O` [angoroside C], the IC50 in assay [2] (setting [3]) is above 100 µM.
With `C[C@@H]1O[C@@H](OC[C@H]2O[C@@H](OCCc3ccc(O)c(O)c3)[C@H](OC(=O)/C=C/c3ccc(O)c(O)c3)[C@@H](O)[C@@H]2O)[C@H](O)[C@H](O)[C@H]1O` [forsythoside H], the IC50 in assay [2] (setting [3]) is 22.2 µM.
Consider `C[C@@H]1O[C@@H](O[C@@H]2[C@@H](O)[C@H](OCCc3ccc(O)c(O)c3)O[C@H](COC(=O)/C=C/c3ccc(O)c(O)c3)[C@H]2O)[C@H](O)[C@H](O)[C@H]1O` [isoacteoside], for which the “type of inhibition of EcGUS” value in assay [1] is “mixed-type”. Also, in assay [2], the half-inhibitory concentration (IC50) stood at 8.8 µM and the inhibition at 100 µM worked out at 77%.
`C[C@@H]1O[C@@H](OC[C@H]2O[C@@H](OCCc3ccc(O)c(O)c3)[C@H](O)[C@@H](OC(=O)/C=C/c3ccc(O)c(O)c3)[C@@H]2O)[C@H](O)[C@H](O)[C@H]1O` [isoforsythiaside]: in assay [1], the “type of inhibition of EcGUS” value is listed as “mixed-type”. Further, the half-inhibitory concentration (IC50) in assay [2] (setting [3]) was 7.6 µM.
Regarding `COc1ccc(CCO[C@@H]2O[C@H](CO)[C@@H](OC(=O)/C=C/c3ccc(O)c(OC)c3)[C@H](O[C@@H]3O[C@@H](C)[C@H](O)[C@@H](O)[C@H]3O)[C@H]2O)cc1O` [martynoside], the “type of inhibition of EcGUS” value in assay [1] is listed as “mixed-type”. In addition, the IC50 in assay [2] (setting [3]) worked out at 14.3 µM.
With acetylacteoside, in assay [1], the “type of inhibition of EcGUS” value is recorded as “mixed-type”.
